Measurements of several laboratories.
Protocols differ between the studies behind these lines.
Target: Voltage-gated inwardly rectifying potassium channel KCNH2 (KCNH2, Homo sapiens, UniProt Q12809)

`CNC(=O)[C@@]12C[C@@H]1[C@@H](n1cnc3c(NCCc4ccc(OC)c(OC)c4)nc(C#Cc4ccc(Cl)s4)nc31)[C@H](O)[C@@H]2O` has an inhibition of > 50% (ion current, inhibitor; 10 µM).
For `CCc1cc(O)ccc1-c1ccc2c(-c3nc4c([nH]3)CN(C(C)C)[C@H](C(=O)N3CC(N(C)C)C3)C4)n[nH]c2c1`, the inhibition was < 5% (ion current, inhibitor; 13 µM).
The inhibition of `O=C(Cc1ccc(F)c(CF)c1)N1CCN(c2ccc3nncn3n2)CC1` is reported as 23% (ligand displacement, radioligand; 30 µM).
`CCN(Cc1ccccc1C(F)(F)F)C(=O)C1CCN(S(=O)(=O)c2ccc3[nH]ncc3c2)CC1` gave an inhibition of 18% (ligand displacement, radioligand; 10 µM).
For `O=C(Cc1ccc(F)c(C(F)F)c1)N1CCN(c2ccc3nncn3n2)CC1`, the inhibition was 38% (ligand displacement, radioligand; 30 µM).
With `N=c1n(CCN2CCCCC2)c2ccccc2n1CC(O)c1cccc(Br)c1` (centres unmarked) the inhibition was 99% (ion current, inhibitor, patch clamp; HEK293; 10 µM).
The IC50 of `COc1ncc(C)c(-c2ccc3c(c2)[nH]c(=O)c2cnn([C@H]4CCOC4)c23)c1C` is reported as 4 µM (ion current, inhibitor).
`Cc1nc2cnc(N)c(C#Cc3cncc(C(=O)Nc4ccc(CN5CCN(C)CC5)c(C(F)(F)F)c4)c3)c2nc1C` has an IC50 of 2.4 µM (ion current, inhibitor).
For `CNC(=O)[C@@]12C[C@@H]1[C@@H](n1cnc3c(NCCc4ccc(O)c(OC)c4)nc(C#Cc4ccc(Br)s4)nc31)[C@H](O)[C@@H]2O`, the inhibition was > 50% (ion current, inhibitor; 10 µM).
`Ic1cccc2cnccc12` has an inhibition of 31% (ligand displacement, radioligand; 10 µM).
`CCN(CC)CCNC(=O)C1CCN(c2ccc3nnc(-c4cccc(C)c4)n3n2)CC1` gave an inhibition of 58% (ion current, inhibitor, patch clamp; HEK293; 10 µM).
